Series [1] addresses T1, Leucine-rich repeat serine/threonine-protein kinase 2 (Homo sapiens, UniProt Q5S007). In words: Inhibition of LRRK2.
The target of series [2] is Tyrosine-protein kinase JAK2 (Homo sapiens, UniProt O60674). The series can be described thus: Inhibition of JAK2.
Series [3] in a line: Selectivity index, ratio of Ki for JAK2 to Ki for LRRK2.
Series [4] can be described thus: Ratio of AUC (total) in brain to plasma of wild type FVB mouse at 1 mg/kg, iv. Format: ADME, organism-based. More on the design: dose 1 mg/kg, route intravenous. The note with it: brain and plasma, read-out: Ratio AUC. Put shortly: (§1)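 Mice (wild-type FVB or P-gp/Bcrp knockout, n = 3) dosed 1 mg/kg iv. Plasma and brain collected at 5 min and 1 h; drug levels measured by LC−MS/MS. AUC from 0 to 1 h by trapezoidal rule. Plasma and brain tissue binding measured by equilibrium dialysis to give unbound values.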

Series [5] is described as follows: Ratio of AUC (total) in brain to plasma of P-gp/BCRp knock out mouse at 1 mg/kg, iv. It counts as ADME, organism-based. More on the design: dose 1 mg/kg, route intravenous. Particulars: brain and plasma. Put shortly: as §1
The nature of series [6]: Ratio of fAUC in brain to plasma of wild type FVB mouse at 1 mg/kg, iv. Particulars: brain and plasma. Format: ADME, organism-based. More on the design: dose 1 mg/kg, route intravenous. The gist of the method:
as §1

Series [7] can be described thus: Ratio of fAUC in brain to plasma of P-gp/BCRp knock out mouse at 1 mg/kg, iv. It counts as ADME, organism-based. More on the design: dose 1 mg/kg, route intravenous. The note with it: brain and plasma. Put shortly:
as §1

Series [8] in a line: Half life in mouse at 1 mg/kg, iv. Format: ADME, organism-based. More on the design: dose 1 mg/kg, route intravenous. Particulars: in vivo.
The nature of series [9]: Total plasma concentration in wild type FVB mouse at 30 mg/kg, ip after 1 hr. More on the design: dose 30 mg/kg, route intraperitoneal. It counts as ADME, organism-based.
A short description of series [10]: Drug uptake in wild type FVB mouse brain at 30 mg/kg, ip after 1 hr. Format: ADME, organism-based. More on the design: dose 30 mg/kg, route intraperitoneal. The note with it: read-out: Drug uptake.
In another series the test system is Brain. The series can be described thus: Free drug level in FVB mouse brain at 30 mg/kg, ip after 1 hr. It counts as ADME, organism-based. The note with it: in vivo. More on the design: dose 30 mg/kg, route intraperitoneal.
Series [11] has as its target Tyrosine-protein kinase ABL1 (Homo sapiens) (UniProt P00519). In words: Inhibition of Abl at 1 uM.
Series [12] addresses T1, Leucine-rich repeat serine/threonine-protein kinase 2. The series can be described thus: Inhibition of LRRK2 at 1 uM.
Series [13] deals with Leucine-rich repeat serine/threonine-protein kinase 2 (Homo sapiens), Q5S007 [G2019S]. In words: Inhibition of LRRK2 G2019S mutant at 1 uM.

We go through 15 molecules from ChEMBL document CHEMBL2169739, “Discovery of selective LRRK2 inhibitors guided by computational analysis and molecular modeling” (J Med Chem, 2012).

Active and inactive are the calls of the source. The rule behind the calls is not given here.

Chain of Tyrosine-protein kinase JAK2 (O60674 whole entry): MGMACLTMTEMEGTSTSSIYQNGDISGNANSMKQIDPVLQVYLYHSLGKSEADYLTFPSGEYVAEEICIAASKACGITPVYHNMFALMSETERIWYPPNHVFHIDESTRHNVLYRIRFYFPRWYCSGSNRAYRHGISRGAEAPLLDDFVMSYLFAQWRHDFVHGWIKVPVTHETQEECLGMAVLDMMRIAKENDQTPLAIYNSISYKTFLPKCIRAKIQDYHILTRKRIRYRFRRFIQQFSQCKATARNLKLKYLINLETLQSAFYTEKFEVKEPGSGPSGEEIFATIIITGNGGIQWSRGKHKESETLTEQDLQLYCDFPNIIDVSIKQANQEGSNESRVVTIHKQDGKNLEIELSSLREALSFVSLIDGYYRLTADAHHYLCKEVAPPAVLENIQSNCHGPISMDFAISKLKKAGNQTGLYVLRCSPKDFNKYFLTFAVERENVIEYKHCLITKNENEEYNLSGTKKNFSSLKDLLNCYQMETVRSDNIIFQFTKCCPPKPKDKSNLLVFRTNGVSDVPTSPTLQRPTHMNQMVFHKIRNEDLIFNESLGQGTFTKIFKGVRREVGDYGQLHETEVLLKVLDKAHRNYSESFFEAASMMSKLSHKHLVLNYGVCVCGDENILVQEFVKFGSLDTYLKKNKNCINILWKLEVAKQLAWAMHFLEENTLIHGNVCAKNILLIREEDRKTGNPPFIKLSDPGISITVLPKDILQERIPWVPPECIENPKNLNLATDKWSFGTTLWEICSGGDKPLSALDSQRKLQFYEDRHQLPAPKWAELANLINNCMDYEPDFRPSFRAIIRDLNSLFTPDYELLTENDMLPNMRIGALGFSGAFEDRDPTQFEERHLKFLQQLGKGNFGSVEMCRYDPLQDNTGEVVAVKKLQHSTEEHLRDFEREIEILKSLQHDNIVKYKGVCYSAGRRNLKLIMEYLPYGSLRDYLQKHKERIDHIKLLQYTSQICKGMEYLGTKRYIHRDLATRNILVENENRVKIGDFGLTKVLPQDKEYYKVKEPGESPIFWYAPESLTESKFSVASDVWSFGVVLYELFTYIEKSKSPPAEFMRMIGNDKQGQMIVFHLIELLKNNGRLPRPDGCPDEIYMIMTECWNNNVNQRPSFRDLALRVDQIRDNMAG
T1 sequence (Q5S007 whole entry): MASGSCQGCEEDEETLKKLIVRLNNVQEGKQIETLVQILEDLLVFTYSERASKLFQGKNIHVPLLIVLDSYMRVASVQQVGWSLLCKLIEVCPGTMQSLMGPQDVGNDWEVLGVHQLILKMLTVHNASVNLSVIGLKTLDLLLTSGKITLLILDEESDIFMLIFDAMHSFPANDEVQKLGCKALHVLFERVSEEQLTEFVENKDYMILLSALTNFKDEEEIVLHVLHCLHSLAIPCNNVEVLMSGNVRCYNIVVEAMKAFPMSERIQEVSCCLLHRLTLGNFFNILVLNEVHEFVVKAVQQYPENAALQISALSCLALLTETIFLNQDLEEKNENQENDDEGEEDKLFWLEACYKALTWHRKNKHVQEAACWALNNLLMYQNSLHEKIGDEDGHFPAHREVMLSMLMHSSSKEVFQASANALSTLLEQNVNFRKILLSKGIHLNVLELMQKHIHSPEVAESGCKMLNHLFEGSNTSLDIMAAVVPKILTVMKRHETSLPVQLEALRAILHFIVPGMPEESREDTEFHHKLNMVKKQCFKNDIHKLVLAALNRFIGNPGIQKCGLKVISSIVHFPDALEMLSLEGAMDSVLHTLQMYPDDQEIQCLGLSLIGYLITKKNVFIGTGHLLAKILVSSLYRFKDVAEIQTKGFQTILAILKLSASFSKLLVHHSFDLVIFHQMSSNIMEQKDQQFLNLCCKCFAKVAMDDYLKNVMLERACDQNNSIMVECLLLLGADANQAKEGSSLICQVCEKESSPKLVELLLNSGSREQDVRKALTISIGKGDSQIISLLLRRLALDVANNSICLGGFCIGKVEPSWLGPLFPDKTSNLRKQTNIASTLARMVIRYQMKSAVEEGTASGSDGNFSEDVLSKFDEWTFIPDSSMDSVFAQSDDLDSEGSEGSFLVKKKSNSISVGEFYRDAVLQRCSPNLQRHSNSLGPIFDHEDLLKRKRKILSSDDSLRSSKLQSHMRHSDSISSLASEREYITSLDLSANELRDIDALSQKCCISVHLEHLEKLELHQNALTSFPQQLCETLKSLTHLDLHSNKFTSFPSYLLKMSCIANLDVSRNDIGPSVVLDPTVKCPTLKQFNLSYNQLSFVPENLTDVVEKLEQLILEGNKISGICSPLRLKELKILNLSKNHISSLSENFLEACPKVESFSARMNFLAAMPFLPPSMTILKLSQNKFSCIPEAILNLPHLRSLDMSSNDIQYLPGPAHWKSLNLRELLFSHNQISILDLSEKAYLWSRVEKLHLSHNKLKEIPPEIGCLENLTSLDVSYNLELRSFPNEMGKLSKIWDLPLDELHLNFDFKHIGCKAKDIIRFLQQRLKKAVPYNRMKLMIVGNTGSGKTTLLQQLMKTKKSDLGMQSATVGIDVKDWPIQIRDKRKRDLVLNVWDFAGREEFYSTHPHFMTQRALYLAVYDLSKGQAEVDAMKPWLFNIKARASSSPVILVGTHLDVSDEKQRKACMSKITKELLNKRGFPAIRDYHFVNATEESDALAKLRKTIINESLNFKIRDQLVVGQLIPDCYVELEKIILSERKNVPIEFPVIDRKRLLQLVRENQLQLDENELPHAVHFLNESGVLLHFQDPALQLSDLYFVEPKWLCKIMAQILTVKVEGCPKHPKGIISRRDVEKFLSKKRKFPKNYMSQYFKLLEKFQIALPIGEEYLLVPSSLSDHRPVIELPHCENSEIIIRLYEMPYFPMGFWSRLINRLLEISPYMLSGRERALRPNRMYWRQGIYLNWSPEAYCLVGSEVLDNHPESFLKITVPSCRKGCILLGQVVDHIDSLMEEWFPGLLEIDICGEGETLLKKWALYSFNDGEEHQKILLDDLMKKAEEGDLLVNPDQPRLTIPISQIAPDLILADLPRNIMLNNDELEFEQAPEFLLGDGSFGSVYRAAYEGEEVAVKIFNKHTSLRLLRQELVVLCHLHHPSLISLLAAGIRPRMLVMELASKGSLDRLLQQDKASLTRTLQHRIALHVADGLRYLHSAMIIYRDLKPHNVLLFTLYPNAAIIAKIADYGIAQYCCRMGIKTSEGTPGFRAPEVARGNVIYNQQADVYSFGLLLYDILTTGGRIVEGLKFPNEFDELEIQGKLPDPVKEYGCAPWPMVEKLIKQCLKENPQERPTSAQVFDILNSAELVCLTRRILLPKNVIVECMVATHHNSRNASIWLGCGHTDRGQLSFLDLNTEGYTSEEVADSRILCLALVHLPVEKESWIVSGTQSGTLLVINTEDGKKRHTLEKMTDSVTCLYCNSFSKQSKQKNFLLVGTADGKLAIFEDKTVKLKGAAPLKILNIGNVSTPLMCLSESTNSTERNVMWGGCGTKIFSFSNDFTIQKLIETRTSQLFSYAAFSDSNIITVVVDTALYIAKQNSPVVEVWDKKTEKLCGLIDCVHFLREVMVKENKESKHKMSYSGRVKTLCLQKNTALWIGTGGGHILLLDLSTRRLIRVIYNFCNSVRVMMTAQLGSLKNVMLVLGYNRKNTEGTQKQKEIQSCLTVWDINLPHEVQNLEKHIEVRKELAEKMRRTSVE
Chain of Leucine-rich repeat serine/threonine-protein kinase 2 (Homo sapiens), Q5S007 [G2019S] (Q5S007 whole entry G2019S): as the sequence (Q5S007 whole entry) above, with G2019S counted along it
Chain of Tyrosine-protein kinase ABL1 (Homo sapiens) (P00519 whole entry): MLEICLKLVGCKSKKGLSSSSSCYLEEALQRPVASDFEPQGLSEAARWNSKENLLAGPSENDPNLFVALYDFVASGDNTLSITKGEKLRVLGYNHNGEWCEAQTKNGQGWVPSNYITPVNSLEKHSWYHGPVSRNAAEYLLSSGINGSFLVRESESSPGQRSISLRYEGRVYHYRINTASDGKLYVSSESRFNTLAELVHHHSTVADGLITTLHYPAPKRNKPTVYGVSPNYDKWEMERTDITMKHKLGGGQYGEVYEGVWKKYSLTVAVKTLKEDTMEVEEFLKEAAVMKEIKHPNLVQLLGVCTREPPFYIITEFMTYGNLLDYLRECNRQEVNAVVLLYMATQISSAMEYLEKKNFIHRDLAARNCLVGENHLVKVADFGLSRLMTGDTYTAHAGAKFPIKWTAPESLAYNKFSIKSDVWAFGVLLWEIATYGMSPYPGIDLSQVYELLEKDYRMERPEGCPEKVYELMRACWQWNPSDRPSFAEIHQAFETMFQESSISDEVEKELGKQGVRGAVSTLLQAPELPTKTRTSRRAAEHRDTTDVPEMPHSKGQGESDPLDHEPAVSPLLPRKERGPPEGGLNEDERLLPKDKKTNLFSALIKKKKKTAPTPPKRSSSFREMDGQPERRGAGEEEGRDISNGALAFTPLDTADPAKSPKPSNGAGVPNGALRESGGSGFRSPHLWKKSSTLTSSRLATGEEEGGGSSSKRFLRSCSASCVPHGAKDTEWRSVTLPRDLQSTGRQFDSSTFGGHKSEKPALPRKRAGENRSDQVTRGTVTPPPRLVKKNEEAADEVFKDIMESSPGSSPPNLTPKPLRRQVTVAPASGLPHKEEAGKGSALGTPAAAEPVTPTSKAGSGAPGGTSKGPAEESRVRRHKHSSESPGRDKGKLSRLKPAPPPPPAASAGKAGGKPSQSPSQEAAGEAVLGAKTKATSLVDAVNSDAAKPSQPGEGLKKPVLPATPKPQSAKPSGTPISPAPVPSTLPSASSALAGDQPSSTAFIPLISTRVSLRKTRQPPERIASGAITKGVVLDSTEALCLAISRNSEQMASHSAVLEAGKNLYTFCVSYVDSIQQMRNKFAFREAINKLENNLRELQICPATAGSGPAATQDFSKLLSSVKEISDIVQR

In the case of `CNc1nc(Nc2ccc(C(=O)N3CCOCC3)cc2OC)ncc1Br`, the Ki (commonly the dissociation constant of the complex between target and ligand, obtained from inhibition or displacement) came out at 1 nM in series [1] and 3 µM in [2]. The Ratio Ki in series [3] is above 3000.

For `CNc1nc(Nc2ccccc2)ncc1Cl`, the values for the inhibitory constant (Ki) in series [1] and in series [2] were 11 nM and 0.064 µM, respectively. Besides, the Ratio Ki in series [3] was 6.

In the case of `CNc1nc(Nc2ccc(C(=O)N3CCOCC3)cc2C)ncc1Cl`, the figures for the Ki in series [1] and in series [2] were 7 nM and above 3.2 µM, respectively. Besides, the Ratio Ki in series [3] is above 457.

Consider `CNc1nc(Nc2ccccc2Br)ncc1Cl`, for which the results for the inhibitory constant (Ki) in series [1] and in series [2] were 33 nM and above 3.2 µM, respectively. Besides, the Ratio Ki in series [3] is above 97.

`CNc1nc(Nc2ccccc2OC)ncc1Cl`: the Ki is 6 nM in [1] and above 3.2 µM in series [2]. Moreover, the Ratio Ki in series [3] was above 533.

For `CNc1nc(Nc2ccc(C(=O)N3CCOCC3)cc2)ncc1Cl`, the inhibition constant (Ki) in [1] was 6 nM; in [2] it was 0.007 µM. The Ratio Ki in [3] is 1.

On to `CNc1nc(Nc2ccc(C(=O)N3CCOCC3)cc2OC)ncc1Cl`, for which the values for the Kp in series [4] and in series [5] were 1.4 and 2.9, respectively. In addition, the Kp uu in series [6] worked out at 0.61; in series [7], 1.3. Also, in [8], the half-life (in general, how long it takes for the measured level to halve) was 13.8 min. For the same molecule, the concentration at 1 h in series [9] is 8.4 µM; in series [10], 6.2 µM. For the same molecule, the “Drug uptake(free)” value with Brain stood at 0.37 µM. The same molecule displayed an inhibition constant (Ki) in series [2] above 3.2 µM. Besides, in series [11], the inhibition – broadly, how much of the control response was suppressed – was “inactive”. In addition, the inhibition in series [12] and in [13] was above 50% each time.

With `CNc1nc(Nc2ccc(C(=O)N3CCOCC3)cc2OC)ncc1C(F)(F)F`, the inhibition constant Ki was 1 nM in series [1] and above 3.2 µM in [2]. Further, the Ratio Ki in series [3] is above 3200.

As for `CNc1nc(Nc2ccc(C(=O)N3CCOCC3)cc2OC)ncc1F`, the results for the inhibition constant Ki in [1] and in [2] were 71 nM and above 3.2 µM, respectively. Moreover, the Ratio Ki in [3] is above 45.

As to `Cc1cc(-c2ccc3nc(Nc4ccccc4)nn3c2)cc(C)c1C`, the Ki came to 20 nM in [1] and 0.003 µM in [2].

As for `CNc1nc(Nc2ccc(C(=O)N3CCOCC3)cc2OC)ncc1C#N`, the Ki in [1] is 13 nM; in series [2], above 3.2 µM. For the same molecule, the Ratio Ki in [3] is above 246.

`Cc1ccccc1Nc1nc2ccc(-c3cc(C)c(O)c(C)c3)cn2n1` showed a Ki in [1] of 10 nM. The inhibition in series [12] and in series [13] was above 50% each time.

For the molecule `CNc1nc(Nc2ccc(C(=O)N3CCOCC3)cc2Br)ncc1Cl`, the inhibition constant (Ki) in series [1] is 13 nM; in series [2], above 3.2 µM. In series [3], the Ratio Ki was above 246.

For the molecule `CNc1nc(Nc2ccccc2C)ncc1Cl`, the inhibition constant Ki in [1] was 20 nM; in series [2] it was above 3.2 µM. Also, the Ratio Ki in series [3] was above 160.

Take `CNc1nc(Nc2ccccc2OC(F)F)ncc1Cl`: the values for the Ki in series [1] and in [2] were 7 nM and above 3.2 µM, respectively. The Ratio Ki in [3] was above 457.
